In the array DNA melting data of Ke et al. (doi:10.1101/2024.01.08.574731):

Legend:
[1] = folding enthalpy; higher = less favourable; fluorescence melt of hairpins on a sequencing array, two-state fit; details: sodium 0.088 M
Summary of the method: (§1)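 To match UV melts, fitted temperatures were raised by 9.35 °C. These fits were bootstrapped two-state models that gave melting temperature and folding enthalpy, combined by inverse variance over four replicates. The input was normalised Cy3 fluorescence of library hairpins with annealed Cy3 and quencher oligos on a sequenced MiSeq flow cell, imaged in 50 mM Na-HEPES pH 8.0, 25 mM NaCl in 2.5 °C steps up to 60 °C.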

[2] = melting temperature; fluorescence melt of hairpins on a sequencing array, two-state fit, raised by 9.35 °C to match UV melts; details: sodium 0.088 M
Summary of the method: as §1

| Sequence | folding enthalpy [1] | Tm [2] |
| --- | --- | --- |
| GCTGACGAAAGTCGAAGC ((((((....)))..))) | -19.1 kcal/mol | 48.5 °C |
| GCTGACGGAAACGTCAAC (.(((((....))))).) | -14.3 kcal/mol | 43.2 °C |
| GCTGAGCGAAAGCCAAGC (((..((....))..))) | -18.8 kcal/mol | 48.6 °C |
| GCTGAGCGAAAGCCCTGC ((.(.((....)).).)) | -17.7 kcal/mol | 42.5 °C |
| GCTGAGCGAAAGCGCCGC ((.(.((....)).).)) | -15.2 kcal/mol | 50.5 °C |
| GCTGAGCGAAAGCTAGC (((.(((....)))))) | -26.3 kcal/mol | 53 °C |
| GCTGAGCGAAAGCTAGGC ((..(((....)))..)) | -20.3 kcal/mol | 52.7 °C |
| GCTGATGGAAACATCAGC (((((((....))))))) | -43.5 kcal/mol | 67.6 °C |
| GCTGATGGAAACATTGGC ((..(((....)))..)) | -31 kcal/mol | 36 °C |
| GCTGCACCGAAAGGTAGC (((..(((....)))))) | -13.4 kcal/mol | 49.2 °C |
| GCTGCAGGAAACTACAGC ((((.((....)).)))) | -33.9 kcal/mol | 45.6 °C |
| GCTGCATCGAAAGATAGC (((..(((....)))))) | -17 kcal/mol | 35.6 °C |
| GCTGCCCGAAAGGGAGC (((.(((....)))))) | -23 kcal/mol | 57.1 °C |
| GCTGCCGAAAGGCGAGC ((((((....))).))) | -18.6 kcal/mol | 64.3 °C |
| GCTGCCGAAAGGCGGAGC ((((((....)))..))) | -12.6 kcal/mol | 51.3 °C |
| GCTGCCGAAAGGCTGAGC ((((((....)))..))) | -16.2 kcal/mol | 50.1 °C |
| GCTGCGCGAAAGCAAAGC (((..((....))..))) | -30.6 kcal/mol | 62 °C |
| GCTGCGCGAAAGCCGAGC (((..((....))..))) | -17 kcal/mol | 45 °C |
| GCTGCGCGAAAGCGAGC (((.(((....)))))) | -14.3 kcal/mol | 60.4 °C |
| GCTGCGCGAAAGCGATGC ((..(((....)))..)) | -18.6 kcal/mol | 58 °C |
| GCTGCGCGAAAGCGTGGC ((..(((....)))..)) | -24.3 kcal/mol | 65.9 °C |
| GCTGCGCGAAAGCTCTGC ((.(.((....)).).)) | -18.2 kcal/mol | 42.3 °C |
| GCTGCGCGAAAGCTGAGC (((..((....))..))) | -13.2 kcal/mol | 43.8 °C |

| Sequence | folding enthalpy [1] | Tm [2] |
| --- | --- | --- |
| GCTGCGGCGAAAGCCAGC (((..(((....)))))) | -10.7 kcal/mol | 57.4 °C |
| GCTGCGGGAAACCACAGC ((((.((....)).)))) | -37.5 kcal/mol | 52.7 °C |
| GCTGCGGGAAACCGTAGC (((.(((....))).))) | -49.1 kcal/mol | 58.5 °C |
| GCTGCTCGAAAGAGAAGC (((.(((....))).))) | -37.6 kcal/mol | 55.5 °C |
| GCTGCTGGAAACAACAGC ((((.((....)).)))) | -32.8 kcal/mol | 47.2 °C |
| GCTGGACGAAAGTCAGC (((.(((....)))))) | -30.6 kcal/mol | 56.1 °C |
| GCTGGAGGAAACCCCAGC (((((.(....).))))) | -38.7 kcal/mol | 52.8 °C |
| GCTGGAGGAAACTCCGGC ((.((((....)))).)) | -40.4 kcal/mol | 57.1 °C |
| GCTGGAGGAAACTTCAGC ((((.((....)).)))) | -40.8 kcal/mol | 50 °C |
| GCTGGATCGAAAGATAGC (((..(((....)))))) | -21 kcal/mol | 30.8 °C |
| GCTGGCCCGAAAGGGAGC (((..(((....)))))) | -12.7 kcal/mol | 44 °C |
| GCTGGCGAAAGCCAAGC ((((((....))).))) | -20.2 kcal/mol | 66.5 °C |
| GCTGGCGAAAGCCCTAGC ((((((....)))..))) | -12 kcal/mol | 40.9 °C |
| GCTGGCGAAAGCCTAGC ((((((....))).))) | -19.4 kcal/mol | 59.3 °C |
| GCTGGGCCGAAAGGCAGC (((..(((....)))))) | -13.3 kcal/mol | 48.5 °C |
| GCTGGGCGAAAGCACCGC ((.(.((....)).).)) | -20.7 kcal/mol | 52.7 °C |
| GCTGGGCGAAAGCCGGGC ((..(((....)))..)) | -19.3 kcal/mol | 55.6 °C |
| GCTGGGCGAAAGCCTTGC ((..(((....)))..)) | -17.1 kcal/mol | 53.2 °C |
| GCTGGTACGAAAGTAAGC (((..(((....)))))) | -16.2 kcal/mol | 34.2 °C |
| GCTGGTCGAAAGACAGC (((.(((....)))))) | -27.3 kcal/mol | 54.7 °C |
| GCTGGTGGAAACATCAGC ((((.((....)).)))) | -39.5 kcal/mol | 53.4 °C |
| GCTGGTGGAAACGCCAGC (((((.(....).))))) | -52.9 kcal/mol | 61.8 °C |
| GCTGTAACGAAAGTTAGC (((..(((....)))))) | -20.5 kcal/mol | 35 °C |

| Sequence | folding enthalpy [1] | Tm [2] |
| --- | --- | --- |
| GCTGTACCGAAAGGTAGC (((..(((....)))))) | -15.4 kcal/mol | 43.7 °C |
| GCTGTACGAAAGTAAGC (((.(((....)))))) | -27.1 kcal/mol | 49.2 °C |
| GCTGTAGGAAACTATGGC ((..(((....)))..)) | -26.3 kcal/mol | 34.7 °C |
| GCTGTCCGAAAGGAAAGC (((.(((....))).))) | -37.8 kcal/mol | 53.7 °C |
| GCTGTCGAAAGACAAGC ((((((....))).))) | -27.8 kcal/mol | 54.4 °C |
| GCTGTCGAAAGACATAGC ((((((....)))..))) | -16.4 kcal/mol | 45.1 °C |
| GCTGTCGAAAGACGCAGC ((((((....)))..))) | -14.1 kcal/mol | 46.6 °C |
| GCTGTCGAAAGACGTAGC ((((((....)))..))) | -22.7 kcal/mol | 48.1 °C |
| GCTGTGCGAAAGCAAGGC ((..(((....)))..)) | -20 kcal/mol | 50.6 °C |
| GCTGTGCGAAAGCAGAGC (((.(((....))).))) | -56 kcal/mol | 57.8 °C |
| GCTGTGCGAAAGCATAGC (((.(((....))).))) | -57.9 kcal/mol | 59.4 °C |
| GCTGTGCGAAAGCATCGC ((..(((....)))..)) | -17.9 kcal/mol | 44.6 °C |
| GCTGTGCGAAAGCCCTGC ((.(.((....)).).)) | -15.3 kcal/mol | 41.9 °C |
| GCTGTGGGAAACCATGGC ((..(((....)))..)) | -33.5 kcal/mol | 44.5 °C |
| GCTGTTCCGAAAGGAAGC (((..(((....)))))) | -14 kcal/mol | 35.1 °C |
| GCTGTTCGAAAGAAGAGC (((.(((....))).))) | -37.2 kcal/mol | 50.6 °C |
| GCTGTTGAAAAACAGC ((((((....)))))) | -38.6 kcal/mol | 59.2 °C |
| GCTGTTGCGAAAGCAAGC (((..(((....)))))) | -12.6 kcal/mol | 47.3 °C |
| GCTTAAACGAAAGTTAGC (((..(((....)))))) | -16.2 kcal/mol | 33.9 °C |
| GCTTACCCGAAAGGGAGC (((..(((....)))))) | -15.3 kcal/mol | 39 °C |
| GCTTACGAAAGTACAAGC ((((((....)))..))) | -20 kcal/mol | 37.6 °C |
| GCTTACGAAAGTACGAGC ((((((....)))..))) | -20.3 kcal/mol | 32.1 °C |
| GCTTACGAAAGTATTAGC ((((((....)))..))) | -23.9 kcal/mol | 33.5 °C |

| Sequence | folding enthalpy [1] | Tm [2] |
| --- | --- | --- |
| GCTTACGGAAACATAAGC (((((.(....).))))) | -21.6 kcal/mol | 35.1 °C |
| GCTTAGCGAAAGCGGAGC (((..((....))..))) | -16.8 kcal/mol | 58.7 °C |
| GCTTAGCGAAAGCTAGC (((.(((....)))))) | -19.2 kcal/mol | 53.8 °C |
| GCTTAGCGAAAGCTCCGC ((..(((....)))..)) | -12.8 kcal/mol | 36 °C |
| GCTTAGGCGAAAGCCAGC (((..(((....)))))) | -15.1 kcal/mol | 44.4 °C |
| GCTTATGGAAACATGAGC (((.(((....))).))) | -33.5 kcal/mol | 45.6 °C |
| GCTTCACCGAAAGGTAGC (((..(((....)))))) | -16.8 kcal/mol | 35.3 °C |
| GCTTCAGAAATGAAGC ((((((....)))))) | -33.7 kcal/mol | 55.7 °C |
| GCTTCAGGAAACTGAAGC (((((((....))))))) | -32.9 kcal/mol | 66 °C |
| GCTTCCCGAAAGGGGAGC (((.(((....))).))) | -46 kcal/mol | 65.5 °C |
| GCTTCCCGAAAGGGTAGC (((.(((....))).))) | -33.9 kcal/mol | 56.4 °C |
| GCTTCCGAAAGGAAAAGC ((((((....)))..))) | -17.6 kcal/mol | 49.7 °C |
| GCTTCCGAAAGGAATAGC ((((((....)))..))) | -17.8 kcal/mol | 44 °C |
| GCTTCCGGAAACAGAAGC (((((.(....).))))) | -30.6 kcal/mol | 41.9 °C |
| GCTTCGCGAAAGCAAGGC ((.(.((....)).).)) | -12.3 kcal/mol | 36.1 °C |
| GCTTCGCGAAAGCACAGC (((..((....))..))) | -15.3 kcal/mol | 38.2 °C |
| GCTTCGCGAAAGCCAAGC ((((.((....)).)))) | -18.2 kcal/mol | 50.3 °C |
| GCTTCGCGAAAGCCGAGC (((..((....))..))) | -18.5 kcal/mol | 41.7 °C |
| GCTTCGCGAAAGCTAAGC ((((.((....)).)))) | -20.5 kcal/mol | 57.2 °C |
| GCTTCGCGAAAGCTGAGC (((..((....))..))) | -14.5 kcal/mol | 45.5 °C |
| GCTTCGCGAAAGCTTAGC (((..((....))..))) | -15.2 kcal/mol | 50.2 °C |
| GCTTCGGCGAAAGCCAGC (((..(((....)))))) | -10.3 kcal/mol | 40.2 °C |
